Data taken from ChEMBL document CHEMBL1154117, “Synthesis and evaluation of a novel series of quinoline derivatives with immunosuppressive activity” (Bioorg Med Chem, 2009).

Legend:
[1] = Immunosuppressive activity in BALB/c mouse splenocytes assessed as inhibition of concanavalin A-induced cell proliferation at 100 uM after 48 hrs by MTT assay; format: functional; details: Splenocyte
Method in brief: (§1)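 Spleen cells (5 × 10⁵) from male BALB/c mice aged 6–8 weeks, erythrocytes lysed, stimulated with ConA 5 μg/mL in RPMI-1640/10% FBS. Compounds diluted from DMSO stock. ConA-stimulated cells used as control. Proliferation read by MTT added 4 h before end of culture, SDS/DMF lysis for 6 h, absorbance at 570 nm.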

[2] = Immunosuppressive activity in BALB/c mouse splenocytes assessed as inhibition of concanavalin A-induced cell proliferation at 30 uM after 48 hrs by MTT assay; format: functional; details: Splenocyte; method in brief: as §1
[3] = Cytotoxicity against BALB/c mouse splenocytes at 30 uM after 48 hrs by MTT assay; format: cell-based, Splenocyte; details: read-out: INH
Method in brief: (§2)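 BALB/c spleen single-cell suspension, erythrocytes depleted with Tris-buffered NH4Cl (0.155 M NH4Cl, 16.5 mM Tris, pH 7.2). Cells cultured in RPMI-1640 with 10% FBS and compound diluted from DMSO stock (0.1% DMSO in control). Medium-alone cells served as control. MTT (5 mg/mL) added 4 h before end of culture, then SDS/DMF lysis buffer (pH 7.2) for 6 h. Absorbance read at 570 nm and growth inhibition % calculated.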

[4] = Cytotoxicity against BALB/c mouse splenocytes at 100 uM after 48 hrs by MTT assay; format: cell-based, Splenocyte; details: read-out: INH; method in brief: as §2
[5] = Cytotoxicity against BALB/c mouse splenocytes at 10 uM after 48 hrs by MTT assay; format: cell-based, Splenocyte; details: read-out: INH; method in brief: as §2
[6] = Immunosuppressive activity in BALB/c mouse splenocytes assessed as inhibition of concanavalin A-induced cell proliferation at 10 uM after 48 hrs by MTT assay; format: functional; details: Splenocyte; method in brief: as §1
Splenocyte [7] = experiment: Immunosuppressive activity against concanavalin A-induced BALB/c mouse splenocytes assessed as inhibition of [3H]thymidine incorporation at 1 uM by liquid scintillation counting; format: functional
T-cell [8] = experiment: Immunosuppressive activity against concanavalin A-induced BALB/c mouse splenocytes assessed as T-cells activation at 3 uM after 24 hrs by FACS assay; format: functional
Method in brief: (§3)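 Male BALB/c splenocytes (6–8 weeks), 5 × 10⁵, stimulated with ConA 5 μg/mL, with or without compound. After 24 h, cells washed twice in cold PBS and stained with CD25-FITC and CD4-APC for 30 min at 4 °C. Washed again and analysed by flow cytometry as the CD4+CD25+/CD4+ percentage.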

T-cell [9] = experiment: Immunosuppressive activity against concanavalin A-induced BALB/c mouse splenocytes assessed as T-cells activation at 10 uM after 24 hrs by FACS assay; format: functional; method in brief: as §3
Splenocyte [10] = experiment: Immunosuppressive activity against concanavalin A-induced BALB/c mouse splenocytes assessed as inhibition of [3H]thymidine incorporation at 10 uM by liquid scintillation counting; format: functional
T-cell [11] = experiment: Immunosuppressive activity against concanavalin A-induced BALB/c mouse splenocytes assessed as T-cells activation at 30 uM after 24 hrs by FACS assay; format: functional; method in brief: as §3
T-cell [12] = experiment: Immunosuppressive activity against concanavalin A-induced BALB/c mouse splenocytes assessed as T-cells activation at 1 uM after 24 hrs by FACS assay; format: functional; method in brief: as §3
Splenocyte [13] = experiment: Immunosuppressive activity against concanavalin A-induced BALB/c mouse splenocytes assessed as inhibition of [3H]thymidine incorporation at 30 uM by liquid scintillation counting; format: functional

Row | SMILES | inhibition at 100 µM [1] | inhibition at 30 µM [2] | cytotoxicity at 48 h, 30 µM [3] | cytotoxicity at 48 h, 100 µM [4] | cytotoxicity at 48 h, 10 µM [5] | inhibition at 10 µM [6] | inhibition at 1 µM (Splenocyte [7]) | Activity (T-cell [8]) | Activity (T-cell [9]) | inhibition at 10 µM (Splenocyte [10]) | Activity (T-cell [11]) | Activity (T-cell [12]) | inhibition at 30 µM (Splenocyte [13])
1 | COc1cc(OC)c2c(=O)cc[nH]c2c1 | 12.3% | 3.7% | 7.8% | 7.5% | 6.1% | 0.1% |  |  |  |  |  |  | 
2 | COc1cc(OC)c2c(O[C@@H]3O[C@H](CO)[C@@H](O)[C@H](O)[C@H]3O)ccnc2c1 | 20.4% | 6% | 9.1% | 9.5% | 7.6% | 3.6% |  |  |  |  |  |  | 
3 | COc1cc(OC)c2c(O[C@@H]3O[C@H](CO)[C@H](O)[C@H](O)[C@H]3O)ccnc2c1 | 17.8% | 11.2% | 4.2% | 17% | 6.2% | 4.2% |  |  |  |  |  |  | 
4 | COc1cc(OC)c2c(OC(=O)c3ccccc3Cl)ccnc2c1 | 89.8% | 73.7% | 6.6% | 39.8% | 2.9% | 46.1% | 4.3% | 92.8% | 93.1% | 37.9% | 90.86% | 95.63% | 52%
5 | COc1cc(OC)c2c(O[C@@H]3OC[C@@H](O)[C@H](O)[C@H]3O)ccnc2c1 | 41% | 14.9% | 9.1% | 11.2% | 6.9% | 10.3% |  |  |  |  |  |  | 
6 | CCCCCCCCC(=O)Oc1ccnc2cc(OC)cc(OC)c12 | 31.9% | 2% | 2% | 11.6% | 6.4% | 4.4% |  |  |  |  |  |  | 
7 | COc1cc(OC)c2c(OC(=O)c3cc(Cl)cc(Cl)c3)ccnc2c1 | 7.9% | 5.1% | 10.7% | 7.2% | 3.4% | 3.9% |  |  |  |  |  |  | 
8 | COc1cc(OC)c2c(OC(=O)c3cc([N+](=O)[O-])cc([N+](=O)[O-])c3)ccnc2c1 | 5.6% | 5.1% | 9.5% | 13.4% | 3.4% | 6.3% |  |  |  |  |  |  | 
9 | COc1cc(OC)c2c(OC(=O)c3cccc(Cl)c3)ccnc2c1 | 90.8% | 42% | 9.4% | 12.2% | 3.1% | 20.6% |  |  |  |  |  |  | 
10 | COc1cc(OC)c2c(OC(=O)c3ccc(I)cc3)ccnc2c1 | 91.3% | 47.2% | 6.6% | 23.4% | 6% | 26.4% |  |  |  |  |  |  | 
11 | O=c1cc[nH]c2cc(O)cc(O)c12 | 18% | 1.7% | 10.9% | 8.6% | 1.8% | -0.9% |  |  |  |  |  |  | 
12 | Cc1cc(=O)c2c(O)cc(O)cc2[nH]1 | 26.7% | 4.4% | 9.9% | 11.2% | 9.1% | 7.5% |  |  |  |  |  |  | 
13 | CCCCCCCC/C=C\CCCCCCCC(=O)Oc1ccnc2cc(OC)cc(OC)c12 | 22.2% | 8.5% | 8.8% | 7.2% | 4.1% | 4.4% |  |  |  |  |  |  | 
14 | COC(=O)c1ccc(C(=O)Oc2ccnc3cc(OC)cc(OC)c23)cc1 | 91.4% | 27.8% | 2.2% | 23.6% | 6.6% | 15.7% |  |  |  |  |  |  | 
15 | COc1cc(OC)c2c(OC(=O)c3ccc(Cl)cc3Cl)ccnc2c1 | 79.2% | 62.3% | 20.8% | 22.7% | 16.5% | 35.3% |  |  |  |  |  |  | 
16 | COc1cc(OC)c2c(OC(=O)c3cccc([N+](=O)[O-])c3)ccnc2c1 | 82.8% | 42% | 8.1% | 12.2% | 3.3% | 18.8% |  |  |  |  |  |  | 

Row | SMILES | inhibition at 100 µM [1] | inhibition at 30 µM [2] | cytotoxicity at 48 h, 30 µM [3] | cytotoxicity at 48 h, 100 µM [4] | cytotoxicity at 48 h, 10 µM [5] | inhibition at 10 µM [6] | inhibition at 1 µM (Splenocyte [7]) | Activity (T-cell [8]) | Activity (T-cell [9]) | inhibition at 10 µM (Splenocyte [10]) | Activity (T-cell [11]) | Activity (T-cell [12]) | inhibition at 30 µM (Splenocyte [13])
17 | COc1cc(OC)c2c(OC(=O)c3ccccc3OC)ccnc2c1 | 85.3% | 35.2% | 17.6% | 47.9% | 10.3% | 11.3% |  |  |  |  |  |  | 
18 | COc1cc(OC)c2c(OC(=O)c3cccc(Br)c3)ccnc2c1 | 91% | 48.8% | 1.7% | 21% | 1.7% | 16.9% |  |  |  |  |  |  | 
19 | COc1cc(OC)c2c(OC(=O)c3ccccc3F)ccnc2c1 | 31% | 14.3% | 12.8% | 19.5% | 7.7% | 9.3% |  |  |  |  |  |  | 
20 | COc1cc(OC)c2c(OC(=O)c3ccccc3I)cc(C)nc2c1 | 91.5% | 54% | 18.2% | 37.6% | -3.4% | 19.9% |  |  |  |  |  |  | 
21 | COc1cc(OC)c2c(OC(C)=O)ccnc2c1 | 22.7% | 9.7% | 11.2% | 11.3% | 8.3% | 4.1% |  |  |  |  |  |  | 
22 | CCCCC(=O)Oc1ccnc2cc(OC)cc(OC)c12 | 13.9% | 5.3% | 10.5% | 9.4% | 4.5% | 4.1% |  |  |  |  |  |  | 
23 | COc1cc(OC)c2c(OC(=O)c3ccc(Br)cc3)ccnc2c1 | 48.2% | 17.5% | 7.3% | 20.7% | 8.6% | 9.2% |  |  |  |  |  |  | 
24 | COc1cc(OC)c2c(OC(=O)c3cc(Br)cc(Br)c3)ccnc2c1 | 12.1% | 10% | 9.4% | 6.3% | 5.5% | 6.4% |  |  |  |  |  |  | 
25 | COc1cc(OC)c2c(OC(=O)c3cccc(I)c3)ccnc2c1 | 85.2% | 50.5% | 5.6% | 11.6% | 3% | 24.7% |  |  |  |  |  |  | 
26 | COc1ccc(C(=O)Oc2ccnc3cc(OC)cc(OC)c23)cc1 | 17.7% | 11% | 11.3% | 13.4% | 8.2% | 7.8% |  |  |  |  |  |  | 
27 | COc1cc(OC)c2c(=O)cc(C)[nH]c2c1 | 57.2% | 35.4% | 14.7% | 23.6% | 6.5% | 15.9% |  |  |  |  |  |  | 
28 | COc1cc(OC)c2c(OC(=O)c3ccc(Cl)cc3)ccnc2c1 | 86.3% | 47.4% | 0.3% | 21.9% | 3.4% | 30.1% |  |  |  |  |  |  | 
29 | COc1cc(OC)c2c(OC(=O)c3ccccc3)cc(C)nc2c1 | 81.5% | 34.8% | -0.2% | 13.7% | -7.6% | 5.7% |  |  |  |  |  |  | 
30 | COc1cc(OC)c2c(OC(=O)c3ccccc3)ccnc2c1 | 35.4% | 13.1% | 4.6% | 7.7% | 0% | 6.2% |  |  |  |  |  |  | 
31 | COc1cc(OC)c2c(OC(=O)c3ccc([N+](=O)[O-])cc3)ccnc2c1 | 64% | 34.1% | 11.1% | 9.5% | 6% | 18.4% |  |  |  |  |  |  | 
